According to the EternaBench riboswitch data:

Test system: MS2 coat protein
Assay: apparent Kd, MS2 coat protein; higher = weaker binding; RNA-MaP array; FMN 200 µM where present
Method in brief: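 The apparent Kd is reported as the median of filtered per-cluster binding-curve fits. To get these curves, designs transcribed by stalled E. coli RNA polymerase on Illumina sequencing-chip clusters were titrated with SNAP-549-labelled MS2 coat protein from 0.7 or 1.5 nM, doubling to 3 µM. Titrations were run without and then with constant ligand in 100 mM Tris-HCl pH 7.5, 80 mM KCl, 4 mM MgCl2, BSA, DTT, yeast tRNA and Tween-20, and green signal was normalised to red-channel RNA signal and control-cluster median Fmax.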

[1] = designed as: OFF switch for flavin mononucleotide, no ligand
[2] = ligand present: flavin mononucleotide, designed as: OFF switch for flavin mononucleotide
[3] = designed as: ON switch for flavin mononucleotide, no ligand
[4] = ligand present: flavin mononucleotide, designed as: ON switch for flavin mononucleotide

Row | Sequence | apparent Kd [1] [nM] | apparent Kd [2] [nM] | apparent Kd [3] [nM] | apparent Kd [4] [nM]
1 | GUAAUUACGAGAGGAUAUUGACAUGAGGAUCACCCAUGUAUUUGGGAGUGUUCACUGAAUUCUUACGAGAAGGCUCGUAAAUAC | 213 | 214 | – | –
2 | ACGCUUUGGGAGAAGGUACGUUAAUUUUUUUCCACAUGAGGAUCACCCAUGUAAGGAUAUCCCGGCGUUAAAUAGGCUACAGCA | 7.2 | 8.14 | – | –
3 | GUAGCAUACAGAGGAUAUUCAAACGACAAAAGUCGACAUGAGGAUCACCCAUGUGGCGAAAGCCGGGAGAAGGCUGAAUGCUAC | – | – | 15 | 12
4 | CACGUGUAAGGAUAUGACAAUGGUAUCUUCGGAUACCAUUGUCAGAAGGUACAUGAGGAUCACCCAUGUAACAC | 16.1 | 26.8 | – | –
5 | ACGUGUUAUACAGGAUAUGUAUAGGAAUAAUCAUACAGUUAUUAAUUAAUGACAGAAGGGUAAACAUGAGGAUCACCCAUGUCA | 546 | 390 | – | –
6 | GGAUUACAAAUUUAUUUAAUACGAACAUGAGGAUCACCCAUGUAGGAUAUGCUAGUUAAGUAAUAGCAGAAGGACAUGUGCCUU | 10.8 | 30.6 | – | –
7 | AGCUCGCGAAGAGGAUAUACAGCGGCGACCUAUCAUGACGAGCGGGUUACAUGAGGAUCACCCAUGUAGAAGGCUUCCCGACUC | 26.6 | 73.9 | – | –
8 | UUUCCACAUGAGGAUCACCCAUGUAAGGAUAUGUAGCGCGGGCUGGUGUCCGAGUGUUACAGAAGGUGCUGGCG | 26.3 | 33.7 | – | –
9 | ACUAGAUGAGGAUAUGCACAUUUUAGUGUUCCUCUAGAUUAACAUGAGGAUCACCCAUGUAGAAGGCGUCAUUU | 77 | 91.5 | – | –
10 | GGGCCGGUGGAGAAGGAGCUUGCAAAACGCAUGCUAGGAUAUCCACAUGAGGAUCACCCAUGUGGGAAUAUCUGGUUUUCACAG | 4.09 | 4.79 | – | –
11 | AAUAACAGAGGAUAUACGAAAAUAAGCGGAAACGCAAAGGGACAUGAGGAUCACCCAUGUAGAAGGCUGGAUAA | 32.6 | 183 | – | –
12 | UGAUCUUUUGUUAGGAUAUGCUGUUUUUUUUUACAGCAGAAGGGACAUGAGGAUCACCCAUGUCUUGUCAUAAA | 11.3 | 18.6 | – | –
13 | CCAUCGAGUGUGAGGAUAUGCUGUUCCUUGGAGCAGCAGAAGGCACAUGAGGAUCACCCAUGUGGAUACGGUGG | 34.3 | 251 | – | –
14 | ACCUGACAUGAGGAUCACCCAUGUCAGGAUAUGUACAUCAGGAAAAAAAAACUGAUGUACAGAAGGGACUUGGG | 22.4 | 18.1 | – | –
15 | GGUGCACGCACAGGAUAUCCGGCGACGCUCGUCGGAGAAGGGUGACAUGAGGAUCACCCAUGUACGUGCAACUCAGUUUGAGAG | – | – | 35.7 | 28.1
16 | GCACUGGAUGUAGGAUAUCAGGACGAUAAGUCCUGAGAAGGACAUGAGGAUCACCCAUGUGAUAAAACCAGUGCAAAUAAUAUA | 18.5 | 109 | – | –
17 | GCCUCACAUGAGGAUCACCCAUGUCAGGAUAUAGGAGGCAGUAGAUAUCCUACCGCCGCUAGAAGGGACUGGCA | 49.1 | 131 | – | –
18 | UUAUACGUUGAGGAUAUGUUAUUUAGUAUAGUUACAGAAGGCGAUACAUGAGGAUCACCCAUGUUUAUGGGCAU | 196 | 153 | – | –

Row | Sequence | apparent Kd [1] [nM] | apparent Kd [2] [nM] | apparent Kd [3] [nM] | apparent Kd [4] [nM]
19 | UUAUUUUUACAGAAGGUUUAAUAAUAUGUAUGAGAAGGAUAUGUAACAUGAGGAUCACCCAUGUUUUAUUUAUAUGAGGUUCGU | 15.3 | 12.5 | – | –
20 | UCGAUUAUACAAGGAUAUCAAUUGUAAUUGAGACUUACAUGAGGAUCACCCAUGUUAAUAUUUUUUGAGAAGGUGUAUUUUCAG | – | – | 47.3 | 26.8
21 | GGUGCGUAUGUGAGGAUAUGCUGGUCCUUGGAUCAGCAGAAGGCACAUGAGGAUCACCCAUGUGGUGUCGUGCC | 114 | 20.8 | – | –
22 | CUGUUCAGUGUAGGAUAUGCAUAUUCCCAUUAUGCAGAAGGACAUGAGGAUCACCCAUGUAUGUUAUUAUCAUGUGUUACAUGC | 33.6 | 124 | – | –
23 | UCACGGGACUAAGGAUAUAUGUGUACCAUUUUCAUAGAAGGUAGAAUGUUUGAUCAUAAACUAAACAUGAGGAUCACCCAUGUU | 27 | 25.1 | – | –
24 | AUAUUUGUGUAGAAGGUACGUGAUUAGUUAUAGUAAGGAUAUACUGACAUGAGGAUCACCCAUGUAUAAAUGGUUAAAUGUUCU | – | – | 27.9 | 20
25 | GGAGCACACCUUAACAUGAGGAUCACCCAUGUCAAAAGACAUGAGGAUAUGGAUCCGAAAAGGAUCCAGAAGGCAUGGUGCUCC | – | – | 188 | 11.9
26 | UGUCGGAGCAGAGGAUAUUACAUGAGGAUCACCCAUGUAUGAACCCAUAGCUGGAAACAGCAAUGUAAGAAGGCUGCUCCGACA | 8.97 | 82.4 | – | –
27 | GAUUUGUGAGGAUAUACAUGAGGAUCACCCAUGUGUGUCCAUACGCGUGAGUCUUCAUGUAGAAGGCGCGGGUC | 17.1 | 15.6 | – | –
28 | AGGAUCCUAUCAAGACAAAUGUACAUGAGGAUCACCCAUGUGCAGGAUAUAGCUAGUUACGGUGGUUAGAAGGGCACGCCAAAA | 8.98 | 13.3 | – | –
29 | UGUAUGGACAGAGGAUAUGCCGAUAGGAUCUACUAUCGAAGAAUCCUCACAUGAGGAUCACCCAUGUAGAAGGCUGUUCAUACU | 8.2 | 34.1 | – | –
30 | CACCGUUAGCGAGGAUAUCGUACAUGAGGAUCACCCAUGUAAUAAAUGAGAAUUUCGGAUGUAUGCGAGAAGGCGCAAAUCGGC | 59 | 43.4 | – | –
31 | AUUAUAUAGACAGGAUAUUGAUUAUUAUUUUAACAUGAGGAUCACCCAUGUAACCUUAUGUGUAGCAAGAAGGGUCAUUUAUUA | 84.3 | 185 | – | –
32 | GUAGCAUACGGAGGAUAUGUAGGAUCCACAUGAGGAUCACCCAUGUUAAGGACAGAAGGCCGUAUGCUACAAGAGCGAAAGCUC | – | – | 10.6 | 12.3
33 | UUCAGCUCGUGAGGAUAUACAUGUGCUGGAAACAGCACUAAAGUUUUCACAUGAGGAUCACCCAUGUAGAAGGCACGAGCUGAG | 15.6 | 34.5 | – | –
34 | GAACGUGACAUGAGGAUCACCCAUGUUGCCUUGGCCAGGUCGUAGGAUAUCCUGUUGAUUAAUUUGGAGAAGGGCGACUGGGAG | – | – | 33.5 | 12.9
35 | UGGUCAUGAUCAGGAUAUUAACAUGGGCUACAUUAAGAAGGGAUAGUGAGAUACGAACAUGAGGAUCACCCAUGUUGUGUUGUU | – | – | 26.8 | 21.2
36 | GAAUUAAUGAUCCAAUUUUACAACAUGAGGAUCACCCAUGUGCAGGAUAUCGUGUGUUUUAUAUUCGAGAAGGGCAAAUACAUU | 161 | 287 | – | –
